Measurements as given in ChEMBL document CHEMBL4715840, “Antibacterial activity of lipo-α/sulfono-γ-AA hybrid peptides” (Eur J Med Chem, 2020).
Values after ≈ are worked out from the molar mass of the structure shown. Active and inactive are the calls of the source. The rule behind the calls is not given here.

Tests used:
[1] = system: Staphylococcus epidermidis; test: Antibacterial activity against methicillin-resistant Staphylococcus epidermidis RP62A incubated for 12 to 16 hrs by microtiter method; assay type: functional; conditions: time 12-16 hrs
Method in brief: (§1)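 Single colony grown overnight at 37 °C in TSB, diluted 100-fold and grown to mid-log phase. Equal volumes of cell suspension and peptide serial dilutions in TSB were combined and incubated 37 °C for 12-16 h. Growth read as absorbance at 600 nm. MIC taken as the lowest concentration inhibiting growth. Three repeats, each in duplicate.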

Pseudomonas aeruginosa = test: Antibacterial activity against Pseudomonas aeruginosa ATCC 27853 incubated for 12 to 16 hrs by microtiter method; assay type: functional; conditions: time 12-16 hrs
Method in brief: (§2)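 Single colonies grown overnight in TSB at 37 °C, diluted 100-fold and grown to mid-log phase. Equal volumes of bacterial suspension and peptide dilutions in TSB mixed and incubated 37 °C for 12-16 h. Growth read as absorbance at 600 nm. MIC taken as lowest concentration inhibiting growth. Three repeats, duplicates each.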

Staphylococcus aureus [2] = test: Antibacterial activity against methicillin-resistant Staphylococcus aureus ATCC 33591 incubated for 12 to 16 hrs by microtiter method; assay type: functional; conditions: time 12-16 hrs; method in brief: as §1
Enterococcus faecalis = test: Antibacterial activity against Enterococcus faecalis ATCC 700802 incubated for 12 to 16 hrs by microtiter method; assay type: functional; conditions: time 12-16 hrs; method in brief: as §2
Escherichia coli [3] = test: Antibacterial activity against Escherichia coli ATCC 25922 incubated for 12 to 16 hrs by microtiter method; assay type: functional; conditions: time 12-16 hrs; method in brief: as §2
[4] = Selectivity index, ratio of HC50 for human RBC to MIC for methicillin-resistant Staphylococcus aureus ATCC 33591; assay type: toxicity; conditions: human red blood cells, read-out: Selectivity Index
[5] = Hemolytic activity against RBC (unknown origin); assay type: ADME, cell-based, Erythrocyte; conditions: red blood cells (erythrocytes)
Staphylococcus aureus [6] = test: Bactericidal activity against methicillin-resistant Staphylococcus aureus ATCC 33591 at 50 ug/ml measured after 10 mins by time-kill assay; assay type: functional, organism-based
Method in brief: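 Cells grown in TSB at 37 °C to mid-log phase, diluted to 1 × 10^6 CFU/mL, then exposed to peptide at 12.5, 25 or 50 µg/mL for 10 min, 30 min, 1 h and 2 h. Samples diluted 102 to 104-fold and plated. Colonies counted after overnight growth at 37 °C and plotted against exposure time.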

Escherichia coli [7] = test: Bactericidal activity against Escherichia coli ATCC 25922 at 25 to 50 ug/ml measured after 60 mins by time-kill assay; assay type: functional, organism-based; conditions: dose 25-50 µg/ml
Method in brief: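 Mid-log TSB cultures at 37 °C diluted to 1 × 10^6 CFU/mL and exposed to 12.5, 25 or 50 µg/mL peptide for 10 min, 30 min, 1 h and 2 h. Aliquots diluted 102 to 104-fold and plated. Colonies counted after overnight incubation at 37 °C and plotted against exposure time.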

Cell membrane [8] = test: Induction of membrane disruption in Escherichia coli at 250 ug/ml measured for 30 mins by DiSC35 dye based fluorescence assay; assay type: subcellular; conditions: dose 250.0 µg/ml
Cell membrane [9] = test: Induction of membrane disruption in Escherichia coli at 6 ug/ml measured after 2 hrs by DAPI/propidium iodide staining based fluorescence microscopic analysis; conditions: dose 6.0 µg/ml
Method in brief: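 Mid-log bacteria exposed to peptide for 2 h at 37 °C, then centrifuged at 5000g for 15 min and washed with PBS. Stained with PI (5 µg/mL), washed three times in PBS, then stained with DAPI (10 µg/mL), each stain 15 min on ice in the dark. Viewed by fluorescence microscopy with a 100X oil objective.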

Cell membrane [10] = test: Induction of membrane disruption in methicillin-resistant Staphylococcus aureus ATCC 33591 at 6 ug/ml measured after 2 hrs by DAPI/propidium iodide staining based fluorescence microscopic analysis; assay type: subcellular; conditions: dose 6.0 µg/ml
Method in brief: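 Mid-log cells exposed to peptide at 37 °C for 2 h. Methods give 10 µg/mL; the legend gives 6 µg/mL. Cells pelleted at 5000g for 15 min and washed in PBS. Stained with PI (5 µg/mL), washed three times in PBS, then stained with DAPI (10 µg/mL), each stain 15 min on ice in the dark. Imaged with a 100X oil objective. Untreated cells as control.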

Cell membrane [11] = test: Induction of membrane disruption in methicillin-resistant Staphylococcus aureus ATCC 33591 at 250 ug/ml measured for 30 mins by DiSC35 dye based fluorescence assay; assay type: subcellular; conditions: dose 250.0 µg/ml
Method in brief: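 Mid-log cells washed with 5 mM HEPES and 5 mM glucose. Resuspended at 10^8 CFU/mL in 5 mM glucose, 5 mM HEPES and 100 mM KCl mixed 1:1:1, with 2 µM DiSC3(5), at 37 °C. Fluorescence (ex 622, em 670 nm) followed for 30 min. Peptide at 250 µg/mL added once the minimum was reached, about 20 min. Untreated culture as negative control. At least three repeats in duplicate.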

Question: Which results are given for `CCCCCCCCCCCCCCCCNC(=O)CN(C[C@H](CCCCN)NC(=O)[C@@H](N)CCCCN)S(=O)(=O)Cc1ccccc1`?
Answer: MIC [1]: 20 µg/mL (≈ 28.8 µM); MIC (Pseudomonas aeruginosa): > 50 µg/mL; MIC (Staphylococcus aureus [2]): 5 µg/mL (≈ 7.19 µM); MIC (Enterococcus faecalis): 5 µg/mL (≈ 7.19 µM); MIC (Escherichia coli [3]): 5 µg/mL (≈ 7.19 µM)

Question: What does the source list for `CCCCCCCCCC(=O)N[C@@H](CCCCN)C(=O)N[C@@H](CCCCN)CN(CC(N)=O)S(=O)(=O)Cc1ccccc1`?
Answer: MIC [1]: > 50 µg/mL; MIC (Pseudomonas aeruginosa): > 50 µg/mL; MIC (Staphylococcus aureus [2]): > 50 µg/mL; MIC (Enterococcus faecalis): > 50 µg/mL; MIC (Escherichia coli [3]): > 50 µg/mL

Question: Which results are given for `CCCCCCCCCCCCCCCCNC(=O)CN(C[C@@H](N)CCCCN)S(=O)(=O)Cc1ccccc1`?
Answer: MIC [1]: 20 µg/mL (≈ 35.3 µM); MIC (Pseudomonas aeruginosa): > 50 µg/mL; MIC (Staphylococcus aureus [2]): 5 µg/mL (≈ 8.82 µM); MIC (Enterococcus faecalis): 5 µg/mL (≈ 8.82 µM); MIC (Escherichia coli [3]): 5 µg/mL (≈ 8.82 µM)

Question: For `CCCCCCCCCCCCCCCC(=O)N[C@@H](CCCCN)CN(CC(=O)N[C@@H](CCCCN)CN(CC(N)=O)S(=O)(=O)Cc1ccccc1)S(=O)(=O)Cc1ccccc1`, which MIC [1] is on record?
Answer: 20 µg/mL (≈ 22.1 µM)

Question: What about the MIC (Pseudomonas aeruginosa) of the same molecule?
Answer: > 50 µg/mL

Question: What about the MIC (Staphylococcus aureus [2]) of the same molecule?
Answer: 8 µg/mL (≈ 8.83 µM)

Question: And the MIC (Enterococcus faecalis)?
Answer: 8 µg/mL (≈ 8.83 µM)

Question: What about the MIC (Escherichia coli [3]) of the same molecule?
Answer: > 50 µg/mL

Question: What does the source list for `CCCCCCCCCCCCCCCC(=O)N[C@@H](CCCCN)C(=O)N[C@@H](CCCCN)CN(CC(=O)N[C@@H](CCCCN)CN(CC(N)=O)S(=O)(=O)Cc1ccccc1)S(=O)(=O)Cc1ccccc1`?
Answer: MIC [1]: 5 µg/mL (≈ 4.83 µM); MIC (Pseudomonas aeruginosa): 8 µg/mL (≈ 7.73 µM); selectivity ratio [4]: 25; HC50 [5]: 50 µg/mL; MIC (Staphylococcus aureus [2]): 2 µg/mL (≈ 1.93 µM); MIC (Enterococcus faecalis): 5 µg/mL (≈ 4.83 µM); MIC (Escherichia coli [3]): 8 µg/mL (≈ 7.73 µM)

Question: Which results are given for `CCCCCCCCCCCCCC(=O)N[C@@H](CCCCN)C(=O)N[C@@H](CCCCN)CN(CC(N)=O)S(=O)(=O)Cc1ccccc1`?
Answer: Activity (Staphylococcus aureus [6]): Active; MIC [1]: 5 µg/mL (≈ 7.34 µM); Activity (Escherichia coli [7]): Active; MIC (Pseudomonas aeruginosa): 5 µg/mL (≈ 7.34 µM); selectivity ratio [4]: 25; HC50 [5]: 125 µg/mL; Activity (Cell membrane [8]): Active; Activity (Cell membrane [9]): Active; Activity (Cell membrane [10]): Active; MIC (Staphylococcus aureus [2]): 5 µg/mL (≈ 7.34 µM); MIC (Enterococcus faecalis): 5 µg/mL (≈ 7.34 µM); MIC (Escherichia coli [3]): 2 µg/mL (≈ 2.94 µM); Activity (Cell membrane [11]): Active

Question: For `CCCCCCCCCCCCCCCCCC(=O)N[C@@H](CCCCN)C(=O)N[C@@H](CCCCN)CN(CC(N)=O)S(=O)(=O)Cc1ccccc1`, which MIC [1] is on record?
Answer: 20 µg/mL (≈ 27.1 µM)

Question: And the MIC (Pseudomonas aeruginosa)?
Answer: > 50 µg/mL

Question: What about the MIC (Staphylococcus aureus [2]) of the same molecule?
Answer: 2 µg/mL (≈ 2.71 µM)

Question: What about the MIC (Enterococcus faecalis) of the same molecule?
Answer: 5 µg/mL (≈ 6.78 µM)

Question: What about the MIC (Escherichia coli [3]) of the same molecule?
Answer: > 50 µg/mL

Question: Which MIC [1] does the source give for `CCCCCCCCCCCC(=O)N[C@@H](CCCCN)C(=O)N[C@@H](CCCCN)CN(CC(N)=O)S(=O)(=O)Cc1ccccc1` here?
Answer: 20 µg/mL (≈ 30.6 µM)

Question: What about the MIC (Pseudomonas aeruginosa) of the same molecule?
Answer: 8 µg/mL (≈ 12.3 µM)

Question: What about the MIC (Staphylococcus aureus [2]) of the same molecule?
Answer: 20 µg/mL (≈ 30.6 µM)

Question: What about the MIC (Enterococcus faecalis) of the same molecule?
Answer: > 50 µg/mL

Question: What about the MIC (Escherichia coli [3]) of the same molecule?
Answer: 5 µg/mL (≈ 7.66 µM)

Question: Which results are given for `CCCCCCCCCCCCCCCC(=O)N[C@@H](CCCCN)CN(CC(N)=O)S(=O)(=O)Cc1ccccc1`?
Answer: MIC [1]: 8 µg/mL (≈ 13.8 µM); MIC (Pseudomonas aeruginosa): > 50 µg/mL; MIC (Staphylococcus aureus [2]): 5 µg/mL (≈ 8.61 µM); MIC (Enterococcus faecalis): 5 µg/mL (≈ 8.61 µM); MIC (Escherichia coli [3]): > 50 µg/mL

Question: With `CCCCCCCCCCCCCC(=O)N[C@@H](CCCCN)C(=O)N[C@@H](CCCCN)CN(CC(=O)N[C@@H](CCCCN)CN(CC(N)=O)S(=O)(=O)Cc1ccccc1)S(=O)(=O)Cc1ccccc1` as the molecule, how does the MIC [1] read?
Answer: 5 µg/mL (≈ 4.97 µM)

Question: What about the MIC (Pseudomonas aeruginosa) of the same molecule?
Answer: 5 µg/mL (≈ 4.97 µM)

Question: What about the selectivity ratio [4] of the same molecule?
Answer: 50

Question: And the HC50 [5]?
Answer: 100 µg/mL

Question: What about the MIC (Staphylococcus aureus [2]) of the same molecule?
Answer: 2 µg/mL (≈ 1.99 µM)

Question: What about the MIC (Enterococcus faecalis) of the same molecule?
Answer: 8 µg/mL (≈ 7.95 µM)

Question: What about the MIC (Escherichia coli [3]) of the same molecule?
Answer: 5 µg/mL (≈ 4.97 µM)

Question: Which results are given for `CCCCCCCCCCCCCCCC(=O)N[C@@H](CCCCN)C(=O)N[C@@H](CCCCN)CN(CC(N)=O)S(=O)(=O)Cc1ccccc1`?
Answer: MIC [1]: 5 µg/mL (≈ 7.05 µM); MIC (Pseudomonas aeruginosa): 20 µg/mL (≈ 28.2 µM); MIC (Staphylococcus aureus [2]): 5 µg/mL (≈ 7.05 µM); MIC (Enterococcus faecalis): 5 µg/mL (≈ 7.05 µM); MIC (Escherichia coli [3]): 5 µg/mL (≈ 7.05 µM)
